Data taken from publication PMC8790739 (JACS Au, 2022).

Columns and labels:
[1] = system: tobacco BY-2 cells; test: Peptide-mediated Citrine transduction; type: cell-based, Nicotiana tabacum; conditions: for Citrine internalization into BY-2 cells at lower peptide concentrations: 9 nM–9 μM peptide (low concentrations), Figure S2; for Citrine fluorescence in the nuclei of BY-2 cells: 1 h incubation
Summary of the method: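 Exponentially growing BY-2 cells (OD600 0.5) mixed in a glass-bottom dish with Citrine plus peptide, or with individual peptide domains as controls, for 1 h at 26 °C. Citrine-only cells served as control. Uptake was imaged directly by confocal microscopy at Ex/Em 488/515–580 nm.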

[2] = system: C. reinhardtii cells; test: Peptide-mediated Citrine transduction; type: cell-based, Chlamydomonas reinhardtii; conditions: 156 nM peptide, Citrine 100 μg/mL, 20 min (b14 says 3 h), CLSM, Figure 2D
Summary of the method: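 Log-phase Chlamydomonas cells suspended in TAP containing 156 nM peptide, 100 μg/mL Citrine and 40 mM sucrose, for 20 min. Cells washed and mounted on slides; Citrine-only cells served as control. Confocal imaging: Citrine at Ex/Em 488/520–550 nm, chlorophyll at 488/660–720 nm.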

[3] = system: C. reinhardtii cells; test: Colony formation viability assay, C. reinhardtii; type: cell-based, Chlamydomonas reinhardtii; conditions: for Cell death in C. reinhardtii (colony formation assay): 2.5 μM peptide, 20 min in TAP medium with 40 mM sucrose, n = 3, Figure 2C
Summary of the method: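 Log-phase Chlamydomonas reinhardtii wild-type cc125+ (2 days after subculture, grown in TAP at 23 °C under constant light) exposed to peptide (39 nM–2.5 μM) for 20 min in TAP with 40 mM sucrose. Cells washed, plated on TAP agar, colonies counted. Viability = colonies with peptide ÷ colonies without. Three biological replicates, mean ± SD.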

[4] = system: O. sativa calli; test: Evans blue viability assay, O. sativa calli; type: cell-based, Oryza sativa; conditions: 1 h, vacuum/compression infiltration, n = 4, Figure 2A, particularly dTat-Sar-EED5
[5] = system: E. gracilis cells; test: Peptide-mediated Citrine transduction; type: cell-based, Euglena gracilis; conditions: 9 μM peptide, Citrine 100 μg/mL, 3 h at 26 °C, CLSM, Figure 2D
Summary of the method: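 Euglena suspension (OD730 0.23) exposed to Citrine with or without peptide in culture medium in a 96-well plate, 3 h at 26 °C, shaking at 100 rpm. Confocal imaging: Citrine at Ex/Em 488/520–550 nm, chlorophyll at 488/660–720 nm.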

[6] = system: A. thaliana cotyledons; test: Evans blue viability assay, A. thaliana cotyledons; type: cell-based, Arabidopsis thaliana; conditions: 1 h, vacuum/compression infiltration, n = 4, Figure 2A, particularly dTat-Sar-EED5
[7] = system: M. polymorpha sporelings; test: Evans blue viability assay, M. polymorpha sporelings; type: cell-based, Marchantia polymorpha; conditions: 1 h at 22 °C, n = 4, Figure 2A
Summary of the method: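 Marchantia polymorpha sporelings (Tak-1 × Tak-2 cross, held 4 days in water) incubated with peptide for 1 h at 22 °C, then stained with Evans blue 150 μg/mL. Stained (dead) and unstained (live) cells counted; viability taken from live/dead ratio. Boiled sporelings (95 °C, 10 min) served as 100% dead. Four biological replicates, mean ± SE, Dunnett's T3 versus 0 μM.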

[8] = system: E. gracilis cells; test: Evans blue viability assay, E. gracilis; type: cell-based, Euglena gracilis; conditions: 9 nM–90 μM peptide, 3 h at 26 °C, n = 3, Figure 2C
Summary of the method: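 Euglena gracilis was grown in CM medium pH 3.5 (26 °C, 100 rpm) to OD730 0.23, then incubated with peptide (9 nM–90 μM) for 3 h at 26 °C. Cells pelleted and stained with Evans blue 150 μg/mL for 20 min, washed three times, then live and dead cells counted microscopically. Viability = live/dead ratio relative to untreated cells. Three biological replicates, mean ± SD.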

[9] = system: tobacco (Nicotiana tabacum) Bright Yellow-2 (BY-2) cells; test: Evans blue cell viability assay, BY-2 cells; type: cell-based
[10] = system: A. thaliana cotyledons; test: Peptide-mediated Citrine transduction; type: cell-based, Arabidopsis thaliana; conditions: 90 μM peptide, Citrine 200 μg/mL, CLSM, Figure 2B
Summary of the method: (§1)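 Col-0 cotyledons (seedlings 7–9 days) or Nipponbare calli (1 week on N6D, 30 °C, constant light) vacuum/compression-infiltrated with 200 μg/mL Citrine, with 90 μM peptide or alone as control. Incubation 1 h: cotyledons at 22 °C, calli at 30 °C. Washed twice with 1/2 MS plus 1% sucrose; confocal imaging at Ex/Em 488/515–560 nm.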

[11] = system: O. sativa calli; test: Peptide-mediated Citrine transduction; type: cell-based, Oryza sativa; conditions: 90 μM peptide, Citrine 200 μg/mL, CLSM, Figure 2B
Summary of the method: as §1

[12] = system: M. polymorpha sporelings; test: Peptide-mediated Citrine transduction; type: cell-based, Marchantia polymorpha; conditions: 90 μM peptide, Citrine 200 μg/mL, 1 h at 22 °C, CLSM, Figure 2B
Summary of the method: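 Sporelings incubated 1 h at 22 °C in solution with 90 μM peptide and 200 μg/mL Citrine; Citrine alone served as control. Time-gated confocal detection (0.5–12.0 ns) at Ex/Em 510/546–566 nm.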

[13] = system: A. thaliana root epidermal cells; test: FM4-64 uptake into A. thaliana roots; type: cell-based, Arabidopsis thaliana; conditions: dTat-Sar-EED4 30 μM, FM4-64 10 μM, Figure 4B
Summary of the method: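 Roots of Col-0 seedlings (7–9 days) pretreated 30 min at 25 °C in 1/2 MS with 0.6% v/v DMSO or 30 μM ES9-17. FM4-64 (10 μM) then added, ± peptide, for 30 min at 25 °C in the dark. Confocal imaging at Ex/Em 488/620–680 nm. Mean intensity of manually segmented whole cytoplasm was divided by that of the apical plasma membrane, for more than 100 cells from 8 roots.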

[14] = 90 μM peptide, Citrine 100 μg/mL, CLSM, Figure 1D

Row | Substance | Citrine internalization into BY-2 cells at lower peptide concentrations ([1]; CLSM) | Citrine fluorescence in the nuclei of BY-2 cells [1, 14] | Cell death in C. reinhardtii (colony formation assay) [3] | Concentrations at which toxic to O. sativa calli [4] | Concentrations at which toxic to A. thaliana cotyledons [6] | Cell death in M. polymorpha sporelings [7] | Cytotoxicity toward E. gracilis [8] | other results
1 | (Sar)6-GFWFG [Sar-EED5] | – | – | – | – | – | – | – | Citrine uptake by BY-2 cells with individual peptide domains ([1]; 90 μM of each peptide domain, 1 h, Citrine 100 μg/mL, CLSM, Figure 1D): did not show Citrine uptake
2 | rrrqrrkkr-(Sar)6-GFWFG [dTat-Sar-EED5] | negligible Citrine uptake | detected Citrine fluorescence in the nuclei of some cells | induced severe cell death | ≥ 90 µM | ≥ 90 µM | did not cause severe cell death | Neither peptide exhibited cytotoxicity | Citrine internalization into C. reinhardtii [2]: Citrine was internalized; Citrine internalization into E. gracilis [5]: Citrine was internalized
3 | rrrqrrkkr-(Sar)6-GWWG [dTat-Sar-EED4] | no Citrine internalization was observed | detected Citrine fluorescence in the nuclei of some cells | induced severe cell death | ≥ 90 µM | ≥ 90 µM | did not cause severe cell death | Neither peptide exhibited cytotoxicity | Cytotoxicity to BY-2 cells after prolonged treatment ([9]; 90 μM for up to 48 h, n = 3, Figure S1): did not result in significant cytotoxicity; Toxicity to BY-2 cells compared between the two peptides ([9]; 1 h treatment, 9 μM to 9 mM, Figure 1B): less toxic than dTat-Sar-EED5; Citrine internalization into BY-2 cells, time-lapse CLSM ([1]; 90 μM peptide, Citrine 100 μg/mL, Figure 1C, Movies S1, S2): rapid internalization of Citrine into BY-2 cells within a few minutes; Toxicity to C. reinhardtii cells compared between the two peptides ([3]; concentrations of 156 nM or more, 20 min, colony formation assay, Figure 2C): slightly more toxic; Transfer of Citrine to the nucleus in A. thaliana cotyledon cells ([10]; 1 h): appeared to be transferred to the nucleus; Citrine internalization into A. thaliana cotyledons ([10]; 1 h at 22 °C): Citrine internalization was observed; Transfer of Citrine to the nucleus in O. sativa calli ([11]; 1 h): such behavior was not detected; Citrine internalization into O. sativa calli ([11]; 1 h at 30 °C): Citrine internalization was observed; Citrine internalization into M. polymorpha sporelings [12]: Citrine internalization was observed; Enhancement of FM4-64 uptake, DMSO-treated samples ([13]; DMSO 0.6% v/v): slight; Enhancement of FM4-64 uptake, ES9-17-treated samples ([13]; ES9-17 30 μM): more pronounced
